In ChEMBL document CHEMBL2203278, “N-Phenyl-4-hydroxy-2-quinolone-3-carboxamides as selective inhibitors of mutant H1047R phosphoinositide-3-kinase (PI3Kα)” (Bioorg Med Chem, 2012):
pIC50: −log10 of the molar value.

Columns and labels:
[1] = test system: Phosphatidylinositol 4,5-bisphosphate 3-kinase catalytic subunit alpha isoform (Homo sapiens), P42336 [H1047R]; assay: Inhibition of PI3Kalpha H1047R mutant in human HCT116 cells assessed as increase in PARP cleavage relative to LY294002; format: cell-based; conditions: HCT-116
Summary of the method: (§1)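 Apoptosis was assessed in HCT116-WT and HCT116-MUT cells, each treated with compound at a single concentration, by immunoblot for the 88 kDa cleaved PARP product. Blots were blocked in 5% milk/TBST, probed with primary antibody (1:1000) and peroxidase secondary (1:1000), and developed by ECL. Band areas were quantified by densitometry relative to LY294002.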

[2] = target: Phosphatidylinositol 4,5-bisphosphate 3-kinase catalytic subunit alpha isoform (Homo sapiens) (UniProt P42336); assay: Inhibition of PI3Kalpha in human HCT116 cells assessed as increase in PARP cleavage relative to LY294002; format: cell-based; conditions: HCT-116; summary of the method: as §1
[3] = test system: Phosphatidylinositol 4,5-bisphosphate 3-kinase catalytic subunit alpha isoform (Homo sapiens), P42336 [H1047R]; assay: Inhibition of PI3Kalpha H1047R mutant in human HCT116 cells assessed as inhibition of Akt phosphorylation at S473 residue relative to DMSO; format: cell-based; conditions: HCT-116
Summary of the method: (§2)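 AKT activation was read as pAKT on immunoblots of lysates from compound-treated HCT116-WT and HCT116-MUT cells, tested at a single concentration. Lysate protein was measured by the […]. Blots were blocked in 5% milk/TBST, probed with primary antibody (1:1000) and HRP secondary (1:1000), and developed by ECL. Band areas were quantified relative to DMSO.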

[4] = target: Phosphatidylinositol 4,5-bisphosphate 3-kinase catalytic subunit alpha isoform (Homo sapiens) (UniProt P42336); assay: Inhibition of PI3Kalpha in human HCT116 cells assessed as inhibition of Akt phosphorylation at S473 residue relative to DMSO; format: cell-based; conditions: HCT-116; summary of the method: as §2
[5] = test system: Phosphatidylinositol 4,5-bisphosphate 3-kinase catalytic subunit alpha isoform (Homo sapiens), P42336 [H1047R]; assay: Inhibition of PI3Kalpha H1047R mutant in human HCT116 cells relative to LY294002; format: cell-based; conditions: HCT-116
Summary of the method: (§3)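 PI3K kinase activity was assayed in lysates of compound-treated HCT116-WT and HCT116-MUT cells, using a single compound concentration. Cells were washed with PBS, lysed, and the supernatants were collected by centrifugation for 15 min. Resulting band areas were quantified densitometrically relative to LY294002.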

[6] = target: Phosphatidylinositol 4,5-bisphosphate 3-kinase catalytic subunit alpha isoform (Homo sapiens) (UniProt P42336); assay: Inhibition of PI3Kalpha in human HCT116 cells relative to LY294002; format: cell-based; conditions: HCT-116; summary of the method: as §3
HCT-116 [7] = assay: Growth inhibition of human HCT116 cells expressing PI3Kalpha H1047R mutant by MTT assay; format: functional, cell-based
Summary of the method: (§4)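 Growth of parental (WT) and H1047R-mutant HCT116 cells was measured by MTT assay, with absorbance read at 570 nm.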

HCT-116 [8] = assay: Selectivity index, ratio of IC50 for human HCT116 cell to IC50 for PI3Kalpha H1047R mutant expressing human HCT116 cell; format: functional
HCT-116 [9] = assay: Growth inhibition of human HCT116 cells by MTT assay; format: functional, cell-based; summary of the method: as §4

Phosphatidylinositol 4,5-bisphosphate 3-kinase catalytic subunit alpha isoform (Homo sapiens), P42336 [H1047R], sequence (P42336 whole entry H1047R, canonical isoform): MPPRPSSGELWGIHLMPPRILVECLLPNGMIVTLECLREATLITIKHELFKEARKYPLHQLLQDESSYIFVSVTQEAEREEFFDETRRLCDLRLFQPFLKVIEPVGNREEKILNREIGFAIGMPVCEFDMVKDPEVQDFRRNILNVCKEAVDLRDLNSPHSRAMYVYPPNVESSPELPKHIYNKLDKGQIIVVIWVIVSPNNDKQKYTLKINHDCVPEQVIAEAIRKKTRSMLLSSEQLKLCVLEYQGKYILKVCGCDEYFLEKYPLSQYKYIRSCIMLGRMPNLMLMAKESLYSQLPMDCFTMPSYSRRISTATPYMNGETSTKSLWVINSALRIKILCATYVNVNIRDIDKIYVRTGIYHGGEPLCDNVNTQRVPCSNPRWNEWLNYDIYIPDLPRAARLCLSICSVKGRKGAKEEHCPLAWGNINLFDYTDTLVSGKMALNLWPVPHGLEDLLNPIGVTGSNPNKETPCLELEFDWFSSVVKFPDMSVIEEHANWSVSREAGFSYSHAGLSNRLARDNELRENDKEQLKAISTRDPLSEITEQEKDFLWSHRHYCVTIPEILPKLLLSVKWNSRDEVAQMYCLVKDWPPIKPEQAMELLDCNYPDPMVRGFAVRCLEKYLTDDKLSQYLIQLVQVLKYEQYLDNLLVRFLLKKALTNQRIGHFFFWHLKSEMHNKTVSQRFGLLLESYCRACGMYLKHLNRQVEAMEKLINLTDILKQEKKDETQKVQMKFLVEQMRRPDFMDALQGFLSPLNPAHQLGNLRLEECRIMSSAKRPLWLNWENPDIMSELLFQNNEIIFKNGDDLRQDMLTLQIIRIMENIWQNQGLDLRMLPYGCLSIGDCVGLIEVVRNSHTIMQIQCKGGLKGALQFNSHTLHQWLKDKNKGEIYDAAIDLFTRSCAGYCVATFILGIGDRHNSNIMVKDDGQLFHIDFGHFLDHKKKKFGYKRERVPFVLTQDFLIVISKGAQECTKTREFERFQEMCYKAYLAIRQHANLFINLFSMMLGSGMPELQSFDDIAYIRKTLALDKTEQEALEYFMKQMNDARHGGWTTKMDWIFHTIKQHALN
Phosphatidylinositol 4,5-bisphosphate 3-kinase catalytic subunit alpha isoform (Homo sapiens), sequence (P42336 whole entry, canonical isoform): as the sequence (P42336 whole entry H1047R, canonical isoform) above, with R1047H counted along it

Row | SMILES | fold change (FC) [1] | fold change (FC) [2] | fold change (FC) [3] | fold change (FC) [4] | fold change (FC) [5] | fold change (FC) [6] | pIC50 (HCT-116 [7]) | pIC50 (HCT-116 [9]) | Ratio IC50 (HCT-116 [8])
1 | O=c1cc(N2CCOCC2)oc2c(-c3ccccc3)cccc12 |  |  | 0.41 | 0.01 |  |  |  |  | 
2 | O=C(NCc1ccccc1)c1cnc2ccccc2c1O | 0.2 | 0.71 | 0.2 | 1 | 0.88 | 0.56 | 4.72 | 4.62 | 
3 | COc1ccc(NC(=O)c2c(O)c3cc(OC)ccc3[nH]c2=O)cc1 | 3.9 | 0.01 | 0.44 | 1.66 | 0.64 | 0.82 | 5.20 | 4.19 | 10
4 | Cn1c(=O)c(C(=O)Nc2ccccc2)c(O)c2ccccc21 |  |  |  |  |  |  | 4.00 | 3.96 | 
5 | O=C(Nc1ccc(F)cc1)c1c(O)c2cc(F)ccc2[nH]c1=O | 1.37 | 1.01 | 0.86 | 0.95 | 0.59 | 0.65 | 5.16 | 4.82 | 2.2
6 | O=C(NCc1ccccc1)c1cc2ccccc2[nH]c1=O | 0.05 | 0.92 | 0.13 | 0.09 | 0.8 | 0.14 | 3.48 | 3.38 | 
7 | O=C(NCc1ccccc1)c1cnc2ccccc2c1 | 0.06 | 0.81 | 0.3 | 1.59 | 0.87 | 0.7 | 3.92 | 4.19 | 

Further lines, with some results ahead:

Row | fold change (FC) [1] | fold change (FC) [2] | fold change (FC) [3] | fold change (FC) [4] | fold change (FC) [5] | fold change (FC) [6] | pIC50 (HCT-116 [7]) | pIC50 (HCT-116 [9]) | SMILES | Ratio IC50 (HCT-116 [8])
8 | 4.99 | 0.01 | 0.4 | 0.11 | 0.71 | 0.89 | 5.60 | 5.03 | O=C(Nc1ccccc1)c1c(O)nc2ccccc2c1O | 3.8
9 | 1.35 | 0.4 | 0.51 | 1.01 | 0.9 | 0.75 | 6.55 | 5.19 | O=C(Nc1cccc(F)c1)c1c(O)c2ccc(F)cc2[nH]c1=O | 23
10 | 5.05 | 0.88 | 1.23 | 1.6 | 0.75 | 0.69 | 5.44 | 4.66 | O=C(Nc1ccccc1F)c1c(O)c2cccc(F)c2[nH]c1=O | 6
11 | 1.14 | 1 | 0.41 | 1.66 | 0.79 | 0.75 | 5.25 | 4.57 | Cc1ccc(NC(=O)c2c(O)c3cc(C)ccc3[nH]c2=O)cc1 | 4.8
